Results of several laboratories.
Protocols differ between the studies behind these lines.
Target: Tyrosine-protein kinase Tec (TEC, Homo sapiens, UniProt P42680)
Sequence (P42680 1-631, as in one of the studies): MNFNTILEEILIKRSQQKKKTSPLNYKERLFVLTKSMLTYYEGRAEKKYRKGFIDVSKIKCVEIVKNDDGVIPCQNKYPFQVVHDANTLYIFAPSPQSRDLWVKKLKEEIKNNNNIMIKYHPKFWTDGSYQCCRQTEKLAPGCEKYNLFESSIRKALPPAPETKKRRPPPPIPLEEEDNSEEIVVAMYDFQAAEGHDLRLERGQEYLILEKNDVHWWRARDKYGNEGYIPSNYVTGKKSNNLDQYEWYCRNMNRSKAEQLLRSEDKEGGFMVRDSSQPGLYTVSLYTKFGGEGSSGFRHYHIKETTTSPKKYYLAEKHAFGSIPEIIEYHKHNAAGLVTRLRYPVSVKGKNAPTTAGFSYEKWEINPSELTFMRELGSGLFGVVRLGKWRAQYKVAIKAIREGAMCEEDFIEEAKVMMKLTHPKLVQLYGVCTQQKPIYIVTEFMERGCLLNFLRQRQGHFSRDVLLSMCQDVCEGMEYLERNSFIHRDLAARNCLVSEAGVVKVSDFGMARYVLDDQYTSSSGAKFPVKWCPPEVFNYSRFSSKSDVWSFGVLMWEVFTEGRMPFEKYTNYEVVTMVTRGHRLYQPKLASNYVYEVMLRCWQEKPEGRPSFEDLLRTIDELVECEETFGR

The remaining binding of `CCC(=O)N[C@H]1CC[C@@H](C(=O)N(C)c2ccc(-c3nc4ccccc4o3)cc2)C1` is reported as 100% (cell-free assay; competition with immobilised ligand; 1 µM).
With `CN(c1nccc(-c2cnn3ncccc23)n1)C1CC1` the remaining binding was 100% (binding; 1 µM).
The remaining binding of `O=C(NCCCN1CCOCC1)c1ccc(Nc2nccc(-c3cc4ccccc4s3)n2)cc1` is reported as 100% (binding; competition with immobilised ligand; 1 µM).
With `C[C@@]1(Cc2ccc(C#N)cc2)C(=O)N(c2cc(Cl)cc(Cl)c2)c2ncc(C(=O)NC3(c4nc(C5CCC5)no4)CC3)n21` the remaining binding was 92% (cell-free assay; competition with immobilised ligand; 1 µM).
For `C=CC(=O)N1CCC(C(=O)NCC(=O)N2CCN(c3nc(-c4cnc(N)nc4C(F)F)nc(N4CCOCC4)n3)CC2)CC1`, the remaining binding was 99% (binding; competition with immobilised ligand; 1 µM).
`COc1cnc(Nc2cccc(S(N)(=O)=O)c2)nc1N1CCN(c2ccccc2)CC1` gave a remaining binding of 85% (binding; competition with immobilised ligand; 1 µM).
For `CN(C)c1nccc(-c2cnn3ncccc23)n1`, the remaining binding was 90% (binding; 1 µM).
`O=C(NCCCN1CCOCC1)c1ccc(Nc2ncc(Cl)c(-c3ccc(Cl)s3)n2)cc1` has a remaining binding of 100% (binding; competition with immobilised ligand; 1 µM).
For `O=C(Nc1cccnn1)N1CCC(=Cc2cccc(Oc3ccc(C(F)(F)F)cn3)c2)CC1`, the remaining binding was 100% (cell-free assay; competition with immobilised ligand; 1 µM).
`N[C@H]1CCN(c2nccc(-c3cnn4ncccc34)n2)C1` has a remaining binding of 100% (binding; 1 µM).
For `O=C(c1ccc(Nc2ncc(Cl)c(-c3cc4ccccc4s3)n2)cc1)N1CCC(N2CCCC2)CC1`, the remaining binding was 99% (binding; competition with immobilised ligand; 1 µM).
For `CCCCN(CCCC)C(=O)CN1C[C@@H](c2cc(OC)c3c(c2)OCO3)[C@H](C(=O)O)[C@H]1CC(C)(C)CCC`, the remaining binding was 100% (cell-free assay; competition with immobilised ligand; 1 µM).
`Cc1cnn2ncc(-c3ccnc(N(C)C)n3)c2c1` has a remaining binding of 100% (binding; 1 µM).
`O=c1nc(-c2ccccn2)sc2ccccc12` has a remaining binding of 82% (binding; competition with immobilised ligand; 1 µM).
`O=C(NCC1CCOCC1)c1n[nH]cc1NC(=O)c1c(F)cccc1F` gave a remaining binding of 100% (binding; competition with immobilised ligand; 1 µM).
For `CN(C(=O)c1ccccc1)c1cc(N(C)c2ccc3c(c2)CCc2ccc(C(=O)NCCN4CCOCC4)cc2C3=O)ccc1F`, the remaining binding was 100% (cell-free assay; competition with immobilised ligand; 1 µM).
With `C[C@@H]1CCN(c2nccc(-c3cnn4ncccc34)n2)C1` the remaining binding was 90% (binding; 1 µM).
`CNC(=O)[C@@H]1CC[C@@H](n2c(-c3ccc4cnccc4c3)nc3ccc(C(=O)NCc4cccc(C(N)=O)c4)cc32)C1` has a remaining binding of 100% (binding; competition with immobilised ligand; 1 µM).
For `c1cnn2ncc(-c3ccnc(N4CCC45COC5)n3)c2c1`, the remaining binding was 99% (binding; 1 µM).
The remaining binding of `COc1ncc2cc3ccccc3nc2c1C#N` is reported as 100% (binding; competition with immobilised ligand; 5 µM).
`C[C@@H](c1ccc(-n2cnc3c(N)ncnc32)cc1)N1CCc2nn(C)c(Cc3ccccc3)c2C1=O` has a remaining binding of 63% (binding; competition with immobilised ligand; 0.1 µM).
